# Results of several laboratories.
# Each line is one published result; the experiments were not run side by side.
# Target: Serine/threonine-protein kinase Nek4 (NEK4, Homo sapiens, UniProt P51957)
Structure (SMILES),effect on,mode,technique,concentration,measurement,value
Cn1cc(-c2cc(F)cc(N3CCn4c(cc5c4CCCC5)C3=O)c2CO)cc(Nc2ccc(N3CCN(C4COC4)CC3)cn2)c1=O,enzyme activity,inhibitor,,0.1 µM,inhibition,9%
N#CC1(c2ccccn2)CCN(Cc2cc(C(=O)O)c(=O)n3ccccc23)CC1,cell-free assay,,competition with immobilised ligand,1 µM,remaining binding,100%
COc1cc(Nc2ncc(F)c(Nc3ccc4c(n3)NC(=O)C(C)(C)O4)n2)cc(OC)c1OC,binding,,competition with immobilised ligand,10 µM,inhibition,91%
Nc1ncc(-c2nc(N3CCOCC3)nc(N3CCOCC3)n2)c(C(F)F)n1,binding,,competition with immobilised ligand,10 µM,remaining binding,75%
O=c1[nH]c2ccccc2n1C1CCN(Cc2ccc(-c3[nH]c4cc5ncnc5cc4nc3-c3ccccc3)cc2)CC1,cell-free assay,,,0.5 µM,remaining signal,106%
Cc1nn(C)cc1-c1nc2c(N3CCN(Cc4ccc(Cl)cc4)CC3)c(Cl)cnc2[nH]1,binding,,competition with immobilised ligand,1 µM,remaining binding,82%
Cn1cc(-c2cccc(N3CCc4c(sc5c4CC(C)(C)C5)C3=O)c2CO)cc(Nc2ccncn2)c1=O,enzyme activity,inhibitor,,1 µM,inhibition,2%
Cn1cncc1[C@@](O)(COc1ccc(C#N)cc1-c1ccc(OC(F)(F)F)cc1)c1ccc(C#N)cc1,cell-free assay,,competition with immobilised ligand,1 µM,remaining binding,90%
CC(C)(C)c1cc(C=C(C#N)C#N)cc(Br)c1O,enzyme activity,inhibitor,,0.5 µM,remaining activity,93.7%
COc1ncccc1-c1cnn2ccc(N3CCN(C(=O)OC(C)C)CC3)nc12,binding,,competition with immobilised ligand,1 µM,remaining binding,87%
